Where “and” joins values, the source holds several entries; their conditions need not be identical. Equal entries are not always repeated.
Tests used:
SIRT6 protein = SIRT6 protein (Gallus gallus, UniProt A0A8V1A309); assay: Frontal affinity chromatography on the SIRT6-OT column; format: binding, chicken; conditions: for Kd: SIRT6-OT column, ammonium acetate 10 mM pH 7.4:methanol 90:10, 0.2 mM NAD+, non-linear regression
SIRT6 = assay: Histone deacetylation assay by mass spectrometry on SIRT6-coated magnetic beads; format: biochemical, chicken; conditions: 10 μM of each compound, H3K9Ac peptide, 0.2 mM NAD+, 4 h at 37°C
Procedure, shortened: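 SIRT6 was coupled by its C-terminus to amine-terminated magnetic beads (1 μm). Beads were incubated in 50 μL of 50 mM Tris-HCl pH 8.0, 150 mM NaCl, 1 mM DTT with 5 μg of H3K9Ac peptide (residues 1–21). p-Aminohippuric acid was added as internal standard. The supernatant, taken after magnetic separation, was run on C18 LC-ESI-MS, positive-ion SIM at m/z 922.4 (acetylated) and 908.4 (deacetylated).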

[1] = tested on: quercetin binding site of SIRT6; assay: Frontal displacement chromatography of quercetin on the SIRT6-OT column; design: species or system chicken; conditions: 10 μM polyphenol in mobile phase in the presence of 5 μM quercetin
Procedure, shortened: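 Full-length chicken SIRT6, expressed in E. coli as a GST fusion, thrombin-cleaved and purified by size exclusion. Coupled inside an open tubular capillary (30 cm × 100 μm i.d.) with EDC/Sulfo-NHS in 100 mM MES pH 5.5, 18 h at 4°C. Frontal runs at room temperature, 0.05 mL min^-1, in 10 mM ammonium acetate pH 7.4:methanol (90:10) with 0.2 mM NAD⁺. ESI-MS detection; retention-volume shift recorded.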

Compound | Kd (SIRT6 protein) | % inhibition of deacetylation relative to control (SIRT6) | displacement of quercetin (change in retention) [1] | fold decrease in affinity for the SIRT6 protein (SIRT6 protein; naringenin vs apigenin (saturation of the C ring double bond)) | breakthrough volume (SIRT6 protein; 2 μM quercetin on SIRT6-OT column) | midpoint of the breakthrough curve (SIRT6 protein; 2 μM quercetin on SIRT6-OT column, 0.05 mL/min)
O=c1cc(-c2ccc(O)c(O)c2)oc2cc(O)cc(O)c12 [Luteolin] | 1.78 ± 0.64 µM | 53.7 ± 17.7% | 38.1 min | – | – | –
O=c1cc(-c2ccc(O)cc2)oc2cc(O)cc(O)c12 [Apigenin] | 1.9 µM and 1.92 µM | 39.0 ± 5.9% | – | – | – | –
O=c1c(O)c(-c2ccc(O)cc2)oc2cc(O)cc(O)c12 [Kaempferol] | 3.88 ± 0.57 µM | 48.6 ± 6.0% | – | – | – | –
O=c1c(-c2ccc(O)cc2)coc2cc(O)cc(O)c12 [genistein, Genistein] | – | – | 2.5 min | – | – | –
O=c1cc(-c2ccc(O)cc2)oc2c([C@@H]3O[C@H](CO)[C@@H](O)[C@H](O)[C@H]3O)c(O)cc(O)c12 [Vitexin] | 15.3 µM | 24.9 ± 0.9% | 16.5 min | – | – | –
O=C1C[C@@H](c2ccc(O)cc2)Oc2cc(O)cc(O)c21 [Naringenin] | 6.6 µM and 6.62 µM | 31.0 ± 5.3% | – | 3 fold | – | –
O=c1c(O)c(-c2ccc(O)c(O)c2)oc2cc(O)cc(O)c12 [Quercetin] | 4.09 ± 2.26 µM | 46.6 ± 2.3% | – | – | 5.25 mL | 105 min
